Measurements reported in ChEMBL document CHEMBL5230168, “Design, synthesis, and biological evaluation of new arjunolic acid derivatives as anticancer agents” (RSC Med Chem, 2023).
Calls of active or inactive are those of the source. The calls are words filed in the database; no cut-off is given here.

What was measured:
[1] = test system: PANC-1; experiment: Induction of apoptosis in human PANC-1 cells assessed as viable cells at […] incubated for 24 hrs by Annexin V-FITC/PI staining based flow cytometric analysis (reference value: 89.8%); assay type: functional; details: read-out: Activity
Summary of the method: (§1)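 PANC-1 seeded at 2 × 10^5 cells/well, grown 24 h, then treated 24 h. PI added just before flow cytometry. Quadrant percentages given as mean ± SD of three experiments. Untreated control.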

[2] = test system: PANC-1; experiment: Synergistic cytotoxicity against human PANC-1 cells assessed as combination index at 1.88 uM incubated for 72 hrs in the presence of 94 uM gemcitabine by MTT assay; assay type: functional
[3] = test system: PANC-1; experiment: Synergistic cytotoxicity against human PANC-1 cells assessed as combination index at 0.12 uM incubated for 72 hrs in the presence of 6 uM gemcitabine by MTT assay; assay type: functional
[4] = test system: PANC-1; experiment: Induction of apoptosis in human PANC-1 cells assessed as late apoptotic cells at […] incubated for 24 hrs by Annexin V-FITC/PI staining based flow cytometric analysis (reference value: 1.1%); assay type: functional; summary of the method: as §1
[5] = test system: PANC-1; experiment: Induction of apoptosis in human PANC-1 cells assessed as early apoptotic cells at 1.88 uM incubated for 24 hrs by Annexin V-FITC/PI staining based flow cytometric analysis (reference value: 5.2%); assay type: functional; summary of the method: as §1
[6] = test system: PANC-1; experiment: Cytotoxicity against human PANC-1 cells assessed as inhibition of cell growth incubated for 72 hrs by MTT assay; assay type: functional, cell-based; details: PANC-1, 72 h
Summary of the method: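 Cells seeded per well (HT-29 4500, PANC-1 4000, SK-MEL-28 3200, A375 1200, A549 2500, H2170 and BJ 10 000) and left 24 h. They were then exposed to increasing concentrations for 72 h and incubated 1 h with MTT 0.5 mg mL−1. Formazan was dissolved in DMSO and absorbance read at 550 nm. IC50 from three independent experiments. Final DMSO ≤0.5%.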

[7] = test system: PANC-1; experiment: Induction of apoptosis in human PANC-1 cells assessed as necrotic cells at 1.88 uM incubated for 24 hrs by Annexin V-FITC/PI staining based flow cytometric analysis (reference value: 3.9%); assay type: functional; summary of the method: as §1
[8] = test system: PANC-1; experiment: Induction of apoptosis in human PANC-1 cells assessed as late apoptotic cells at 1.88 uM incubated for 24 hrs by Annexin V-FITC/PI staining based flow cytometric analysis (reference value: 1.1%); assay type: functional; summary of the method: as §1
[9] = test system: PANC-1; experiment: Synergistic cytotoxicity against human PANC-1 cells assessed as combination index at 0.24 uM incubated for 72 hrs in the presence of 12 uM gemcitabine by MTT assay; assay type: functional
[10] = Toxicity in Balb/c mouse assessed as ptosis at 50 to 100 mg/kg, ip measured upto 24 hrs by Irwin test; assay type: organism-based; details: in vivo, dose 50-100 mg/kg
Summary of the method: (§2)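 Irwin primary observation in female Balb/c mice aged 7–8 weeks, 3 per group. Single i.p. doses of 0.01, 0.1, 1, 5, 10, 50 and 100 mg kg−1 in 0.2% HPMC in saline; vehicle controls observed in parallel, non-blind. Standardized grid including rectal temperature and pupil diameter scored at 15, 30, 60, 120 and 180 min and 24 h, with continuous watch over 0–15 min.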

[11] = Toxicity in Balb/c mouse assessed as occasional writhing at 0.01 to 10 mg/kg, ip measured upto 24 hrs by Irwin test; assay type: organism-based; details: in vivo, dose 0.01-10 mg/kg; summary of the method: as §2
[12] = test system: PANC-1; experiment: Induction of apoptosis in human PANC-1 cells assessed as viable cells at 1.88 uM incubated for 24 hrs by Annexin V-FITC/PI staining based flow cytometric analysis (reference value: 89.8%); assay type: functional; details: read-out: Activity; summary of the method: as §1
[13] = Selectivity index, ratio of IC50 for cytotoxicity against human BJ cells to IC50 for cytotoxicity against human PANC-1; assay type: toxicity, cell-based; details: BJ cells and PANC-1 cells, read-out: Ratio IC50
Summary of the method: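 Selectivity index: BJ fibroblast IC50 over PANC-1 IC50, both from the 72 h MTT assay with 24 h pre-seeding (10 000 and 4000 cells/well). IC50 from three independent experiments.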

[14] = test system: PANC-1; experiment: Induction of apoptosis in human PANC-1 cells assessed as appearance of apoptotic bodies at 0.47 to 2.82 uM incubated for 24 hrs by Hoechst 33342 staining based fluorescence microscopic analysis; assay type: functional, cell-based; details: dose 0.47-2.82 µM
Summary of the method: (§3)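 PANC-1 at 6500 cells/well, pre-incubated 24 h, then treated for 24 h. Washed with PBS and stained with Hoechst 33342 (1 μg mL−1 in PBS) 10 min at 37 °C in the dark. Nuclear morphology imaged by high-content fluorescence microscopy with a DAPI filter. Untreated cells as control.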

[15] = Toxicity in Balb/c mouse assessed as abnormal gait with rolling at 50 to 100 mg/kg, ip measured upto 24 hrs by Irwin test; assay type: organism-based; details: in vivo, dose 50-100 mg/kg; summary of the method: as §2
[16] = Toxicity in Balb/c mouse assessed as decrease of respiration at 50 to 100 mg/kg, ip measured upto 24 hrs by Irwin test; assay type: organism-based; details: in vivo, dose 50-100 mg/kg; summary of the method: as §2
[17] = test system: PANC-1; experiment: Induction of cell cycle arrest in human PANC-1 cells assessed as accumulation of cells at G0/G1 phase at 1.88 uM incubated for 24 hrs by PI staining based flow cytometric analysis (Rvb= 51.8 %); assay type: functional
[18] = Toxicity in Balb/c mouse assessed as hypothermia at 50 to 100 mg/kg, ip measured upto 24 hrs by Irwin test; assay type: organism-based; details: in vivo, dose 50-100 mg/kg; summary of the method: as §2
[19] = test system: PANC-1; experiment: Induction of apoptosis in human PANC-1 cells assessed as chromatin condensation at 0.47 to 2.82 uM incubated for 24 hrs by Hoechst 33342 staining based fluorescence microscopic analysis; assay type: functional, cell-based; details: dose 0.47-2.82 µM; summary of the method: as §3
[20] = test system: PANC-1; experiment: Induction of cell cycle arrest in human PANC-1 cells assessed as accumulation of cells at G0/G1 phase incubated for 24 hrs by PI staining based flow cytometric analysis; assay type: functional; details: dose 0.47-2.82 µM
[21] = Toxicity in Balb/c mouse assessed as decrease in activity at 50 to 100 mg/kg, ip measured upto 24 hrs by Irwin test; assay type: organism-based; details: in vivo, dose 50-100 mg/kg; summary of the method: as §2
[22] = test system: PANC-1; experiment: Induction of apoptosis in human PANC-1 cells assessed as late apoptotic cells at 2.82 uM incubated for 24 hrs by Annexin V-FITC/PI staining based flow cytometric analysis (reference value: 1.1%); assay type: functional; summary of the method: as §1
[23] = Toxicity in Balb/c mouse assessed as decreased fear/startle at 50 to 100 mg/kg, ip measured upto 24 hrs by Irwin test; assay type: organism-based; details: in vivo, dose 50-100 mg/kg; summary of the method: as §2
[24] = Toxicity in Balb/c mouse assessed as tremor at 50 to 100 mg/kg, ip measured upto 24 hrs by Irwin test; assay type: organism-based; details: in vivo, dose 50-100 mg/kg; summary of the method: as §2
[25] = test system: PANC-1; experiment: Induction of apoptosis in human PANC-1 cells assessed as viable cells at 2.82 uM incubated for 24 hrs by Annexin V-FITC/PI staining based flow cytometric analysis (reference value: 89.8%); assay type: functional; details: read-out: Activity; summary of the method: as §1
[26] = test system: PANC-1; experiment: Induction of apoptosis in human PANC-1 cells assessed as necrotic cells at 0.94 uM incubated for 24 hrs by Annexin V-FITC/PI staining based flow cytometric analysis (reference value: 3.9%); assay type: functional; summary of the method: as §1
[27] = test system: PANC-1; experiment: Induction of cell cycle arrest in human PANC-1 cells assessed as decrease in S phase cells at 1.88 uM incubated for 24 hrs by PI staining based flow cytometric analysis (Rvb= 19.8 %); assay type: functional; parameters: scale not given: the % may be the effect or the level left

## CCOC(=O)[C@]12CCC(C)(C)C[C@H]1C1=CC[C@@H]3[C@@]4(C)C(C=O)=C[C@@](C)(CO)[C@@H]4CC[C@@]3(C)[C@]1(C)CC2
[1]
  viability: 91.7%
[2]
  CI: 0.79
[3]
  CI: 0.93
[4]
  Activity: 1.1%
[5]
  Activity: 7.5%
[6]
  IC50: 470 nM
[7]
  Activity: 3.1%
[8]
  Activity: 2.2%
[9]
  CI: 0.75
[10]
  Activity: Toxic
[11]
  Activity: Non-Toxic
[12]
  viability at 1.88 µM: 87.3%
[13]
  selectivity ratio: 6.5
[14]
  Activity: inactive
[15]
  Activity: Toxic
[16]
  Activity: Toxic
[17]
  Activity: 70.2%
[18]
  Activity: Toxic
[19]
  Activity: inactive
[20]
  Activity: Dose-Dependent Effect
[21]
  Activity: Toxic
[22]
  Activity: 3.5%
[23]
  Activity: Toxic
[24]
  Activity: Toxic
[25]
  viability at 2.82 µM: 84.7%
[26]
  Activity: 2.6%
[27]
  Activity: 3.7%
